# Data taken from ChEMBL document CHEMBL4715736, “Identification of anticancer agents based on the thieno[2,3-b]pyridine and 1H-pyrazole molecular scaffolds” (2016).
# Tests used:
# Format in all cases: functional
# OVCAR-4 [1] = test: Growth inhibition of human OVCAR-4 cells assessed as cell growth at 100 uM incubated for 48 hrs by sulforhodamine B assay relative to control; settings: read-out: Activity
# UACC-257 = test: Growth inhibition of human UACC-257 cells assessed as cell growth at 100 uM incubated for 48 hrs by sulforhodamine B assay relative to control; settings: read-out: Activity
# OVCAR-4 [2] = test: Growth inhibition of human OVCAR-4 cells incubated for 48 hrs by sulforhodamine B assay; settings: for CC50: read-out: LC50 (the source's name)
# Method in brief: (§1)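 NCI DTP 60-line human tumour panel. Dose-response curves were run only for ligands active in the initial 10 µM screen. GI50 (concentration giving 50% of maximal inhibition of proliferation) and TGI (concentration giving total growth inhibition) were derived from these curves.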
# OVCAR-4 [3] = test: Growth inhibition of human OVCAR-4 cells assessed as cell growth at 1 uM incubated for 48 hrs by sulforhodamine B assay relative to control; settings: read-out: Activity
# 786-0 = test: Growth inhibition of human 786-0 cells assessed as cell growth at 1 uM incubated for 48 hrs by sulforhodamine B assay relative to control; settings: read-out: Activity
# Method in brief: (§2)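 NCI Developmental Therapeutics Program NCI60 panel. Compounds that were active in the 10 µM one-dose screen went on to dose–response testing. Growth at each concentration is expressed relative to untreated control (100%). GI50 (concentration giving 50% of maximal inhibition of proliferation) and TGI (concentration giving total growth inhibition) were derived from the curves.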
# SNB-75 = test: Growth inhibition of human SNB-75 cells assessed as cell growth at 0.01 uM incubated for 48 hrs by sulforhodamine B assay relative to control; settings: read-out: Activity
# SNB-19 = test: Growth inhibition of human SNB-19 cells assessed as cell growth at 0.01 uM incubated for 48 hrs by sulforhodamine B assay relative to control; settings: read-out: Activity
# CCRF-CEM = test: Growth inhibition of human CCRF-CEM cells assessed as cell growth at 0.1 uM incubated for 48 hrs by sulforhodamine B assay relative to control; settings: read-out: Activity; method in brief: as §2
# LOX IMVI = test: Growth inhibition of human LOX IMVI cells assessed as cell growth at 100 uM incubated for 48 hrs by sulforhodamine B assay relative to control; settings: read-out: Activity
# A498 [4] = test: Growth inhibition of human A498 cells incubated for 48 hrs by sulforhodamine B assay; settings: for CC50: read-out: LC50 (the source's name); method in brief: as §2
# NCI-H522 = test: Growth inhibition of human NCI-H522 cells assessed as cell growth at 0.1 uM incubated for 48 hrs by sulforhodamine B assay relative to control; settings: read-out: Activity
# NCI-H322M = test: Growth inhibition of human NCI-H322M cells incubated for 48 hrs by sulforhodamine B assay; settings: for CC50: read-out: LC50 (the source's name)
# Method in brief: (§3)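 NCI60 panel at the NCI Developmental Therapeutics Program. Only compounds active in the 10 µM screen went to dose-response testing. GI50, the concentration giving 50% of maximal inhibition of proliferation, and TGI, the concentration giving total growth inhibition, were derived from the dose-response curves.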
# SK-MEL-28 [5] = test: Growth inhibition of human SK-MEL-28 cells assessed as cell growth at 1 uM incubated for 48 hrs by sulforhodamine B assay relative to control; settings: read-out: Activity
# SF-268 = test: Growth inhibition of human SF-268 cells assessed as cell growth at 1 uM incubated for 48 hrs by sulforhodamine B assay relative to control; settings: read-out: Activity
# OVCAR-3 = test: Growth inhibition of human OVCAR-3 cells assessed as cell growth at 0.01 uM incubated for 48 hrs by sulforhodamine B assay relative to control; settings: read-out: Activity
# MDA-MB-231 [6] = test: Growth inhibition of human MDA-MB-231 cells assessed as cell growth at 1 uM incubated for 48 hrs by sulforhodamine B assay relative to control; settings: read-out: Activity
# SN12C = test: Growth inhibition of human SN12C cells assessed as cell growth at 100 uM incubated for 48 hrs by sulforhodamine B assay relative to control; settings: read-out: Activity
# OVCAR-5 = test: Growth inhibition of human OVCAR-5 cells assessed as cell growth at 0.01 uM incubated for 48 hrs by sulforhodamine B assay relative to control; settings: read-out: Activity
# HOP-92 = test: Growth inhibition of human HOP-92 cells incubated for 48 hrs by sulforhodamine B assay; method in brief: as §3
# SR = test: Growth inhibition of human SR cells assessed as cell growth at 100 uM incubated for 48 hrs by sulforhodamine B assay relative to control; settings: read-out: Activity
# KM12 = test: Growth inhibition of human KM12 cells assessed as cell growth at 0.1 uM incubated for 48 hrs by sulforhodamine B assay relative to control; settings: read-out: Activity
# SK-MEL-28 [7] = test: Growth inhibition of human SK-MEL-28 cells incubated for 48 hrs by sulforhodamine B assay; method in brief: as §1
# K562 = test: Growth inhibition of human K562 cells assessed as cell growth at 0.1 uM incubated for 48 hrs by sulforhodamine B assay relative to control; settings: read-out: Activity
# MDA-MB-231 [8] = test: Growth inhibition of human MDA-MB-231 cells assessed as cell growth at 0.01 uM incubated for 48 hrs by sulforhodamine B assay relative to control; settings: read-out: Activity
# HCC 2998 = test: Growth inhibition of human HCC 2998 cells assessed as cell growth at 100 uM incubated for 48 hrs by sulforhodamine B assay relative to control; settings: read-out: Activity; method in brief: as §2
# IGROV-1 = test: Growth inhibition of human IGROV-1 cells assessed as cell growth at 100 uM incubated for 48 hrs by sulforhodamine B assay relative to control; settings: read-out: Activity
# HT-29 [9] = test: Growth inhibition of human HT-29 cells assessed as cell growth at 100 uM incubated for 48 hrs by sulforhodamine B assay relative to control; settings: read-out: Activity
# A498 [10] = test: Growth inhibition of human A498 cells assessed as cell growth at 1 uM incubated for 48 hrs by sulforhodamine B assay relative to control; settings: read-out: Activity; method in brief: as §2
# SK-OV-3 = test: Growth inhibition of human SK-OV-3 cells incubated for 48 hrs by sulforhodamine B assay; settings: for CC50: read-out: LC50 (the source's name); method in brief: as §1
# SW-620 = test: Growth inhibition of human SW-620 cells assessed as cell growth at 1 uM incubated for 48 hrs by sulforhodamine B assay relative to control; settings: read-out: Activity
# M14 = test: Growth inhibition of human M14 cells assessed as cell growth at 0.01 uM incubated for 48 hrs by sulforhodamine B assay relative to control; settings: read-out: Activity
# OVCAR-8 = test: Growth inhibition of human OVCAR-8 cells assessed as cell growth at 100 uM incubated for 48 hrs by sulforhodamine B assay relative to control; settings: read-out: Activity
# HT-29 [11] = test: Growth inhibition of human HT-29 cells assessed as cell growth at 1 uM incubated for 48 hrs by sulforhodamine B assay relative to control; settings: read-out: Activity
# DU-145 = test: Growth inhibition of human DU-145 cells assessed as cell growth at 100 uM incubated for 48 hrs by sulforhodamine B assay relative to control; settings: read-out: Activity; method in brief: as §2
# SF-295 = test: Growth inhibition of human SF-295 cells assessed as cell growth at 1 uM incubated for 48 hrs by sulforhodamine B assay relative to control; settings: read-out: Activity
smiles,measurement,setting,value
COc1cccc(NC(=O)c2sc3nc4c(cc3c2N)CN(Cc2ccccc2)CC4)c1,growth at 100 µM,OVCAR-4 [1],-32%
same,growth at 100 µM,UACC-257,21%
same,GI50,OVCAR-4 [2],2.68 µM
same,TGI,OVCAR-4 [2],19.7 µM
same,CC50,OVCAR-4 [2],> 100 µM
same,growth at 1 µM,OVCAR-4 [3],78%
same,growth at 1 µM,786-0,85%
same,growth at 0.01 µM,SNB-75,88%
same,growth at 0.01 µM,SNB-19,98%
same,growth at 0.1 µM,CCRF-CEM,98%
same,growth at 100 µM,LOX IMVI,-15%
same,GI50,A498 [4],3.82 µM
same,TGI,A498 [4],24.4 µM
same,CC50,A498 [4],> 100 µM
same,growth at 0.1 µM,NCI-H522,95%
same,GI50,NCI-H322M,25.2 µM
same,TGI,NCI-H322M,> 100 µM
same,CC50,NCI-H322M,> 100 µM
same,growth at 1 µM,SK-MEL-28 [5],68%
same,growth at 1 µM,SF-268,91%
same,growth at 0.01 µM,OVCAR-3,107%
same,growth at 1 µM,MDA-MB-231 [6],78%
same,growth at 100 µM,SN12C,16%
same,growth at 0.01 µM,OVCAR-5,91%
same,GI50,HOP-92,2.21 µM
same,LC50 (concentration killing 50% of the starting cells),HOP-92,> 100 µM
same,TGI,HOP-92,24.1 µM
same,growth at 100 µM,SR,-19%
same,growth at 0.1 µM,KM12,98%
same,GI50,SK-MEL-28 [7],2.8 µM
same,LC50,SK-MEL-28 [7],> 100 µM
same,TGI,SK-MEL-28 [7],29.7 µM
same,growth at 0.1 µM,K562,101%
same,growth at 0.01 µM,MDA-MB-231 [8],107%
same,growth at 100 µM,HCC 2998,9%
same,growth at 100 µM,IGROV-1,4%
same,growth at 100 µM,HT-29 [9],-72%
same,growth at 1 µM,A498 [10],79%
same,GI50,SK-OV-3,2.78 µM
same,TGI,SK-OV-3,14 µM
same,CC50,SK-OV-3,62.5 µM
same,growth at 1 µM,SW-620,57%
same,growth at 0.01 µM,M14,96%
same,growth at 100 µM,OVCAR-8,-2%
same,growth at 1 µM,HT-29 [11],96%
same,growth at 100 µM,DU-145,-61%
same,growth at 1 µM,SF-295,77%
Cc1ccc(NC(=O)c2sc3nc4c(cc3c2N)C(=O)CCC4)cc1C,growth at 100 µM,OVCAR-4 [1],18%
same,growth at 100 µM,UACC-257,35%
same,GI50,OVCAR-4 [2],0.0201 µM
same,TGI,OVCAR-4 [2],> 100 µM
same,CC50,OVCAR-4 [2],> 100 µM
same,growth at 1 µM,OVCAR-4 [3],42%
same,growth at 1 µM,786-0,40%
same,growth at 0.01 µM,SNB-75,78%
same,growth at 0.01 µM,SNB-19,91%
same,growth at 0.1 µM,CCRF-CEM,97%
same,growth at 100 µM,LOX IMVI,20%
same,GI50,A498 [4],0.198 µM
same,CC50,A498 [4],> 100 µM
same,growth at 0.1 µM,NCI-H522,82%
same,GI50,NCI-H322M,0.975 µM
same,TGI,NCI-H322M,> 100 µM
same,CC50,NCI-H322M,> 100 µM
same,growth at 1 µM,SK-MEL-28 [5],51%
same,growth at 1 µM,SF-268,57%
same,growth at 0.01 µM,OVCAR-3,102%
same,growth at 1 µM,MDA-MB-231 [6],56%
same,growth at 100 µM,SN12C,17%
same,growth at 0.01 µM,OVCAR-5,89%
same,LC50 (concentration killing 50% of the starting cells),HOP-92,> 100 µM
same,TGI,HOP-92,> 100 µM
same,growth at 100 µM,SR,-14%
same,growth at 0.1 µM,KM12,96%
same,GI50,SK-MEL-28 [7],1.51 µM
same,LC50,SK-MEL-28 [7],> 100 µM
same,TGI,SK-MEL-28 [7],> 100 µM
same,growth at 0.1 µM,K562,118%
same,growth at 0.01 µM,MDA-MB-231 [8],98%
same,growth at 100 µM,HCC 2998,5%
same,growth at 100 µM,IGROV-1,10%
same,growth at 100 µM,HT-29 [9],-23%
same,growth at 1 µM,A498 [10],-17%
same,GI50,SK-OV-3,0.534 µM
same,TGI,SK-OV-3,> 100 µM
same,CC50,SK-OV-3,> 100 µM
same,growth at 1 µM,SW-620,19%
same,growth at 0.01 µM,M14,96%
same,growth at 100 µM,OVCAR-8,11%
same,growth at 1 µM,HT-29 [11],14%
same,growth at 100 µM,DU-145,14%
same,growth at 1 µM,SF-295,17%
